The list is not random: actives were taken first. Their share in the collection is about 1.6%.
TLR4-MyD88 BLA: TLR4-MyD88 interaction inhibition in cells | O00206+Q99836 | HeLa CL3-4 TLR4/MyD88 BLA complementation, FRET ratio | inhibition, % at 8.4 µM | 200,000 tested, 0.18% active; in the data active = inhibition above about 25%;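 note: 0% = vehicle and 100% = reference inhibitor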
Target sequence (O00206 whole entry, looked up): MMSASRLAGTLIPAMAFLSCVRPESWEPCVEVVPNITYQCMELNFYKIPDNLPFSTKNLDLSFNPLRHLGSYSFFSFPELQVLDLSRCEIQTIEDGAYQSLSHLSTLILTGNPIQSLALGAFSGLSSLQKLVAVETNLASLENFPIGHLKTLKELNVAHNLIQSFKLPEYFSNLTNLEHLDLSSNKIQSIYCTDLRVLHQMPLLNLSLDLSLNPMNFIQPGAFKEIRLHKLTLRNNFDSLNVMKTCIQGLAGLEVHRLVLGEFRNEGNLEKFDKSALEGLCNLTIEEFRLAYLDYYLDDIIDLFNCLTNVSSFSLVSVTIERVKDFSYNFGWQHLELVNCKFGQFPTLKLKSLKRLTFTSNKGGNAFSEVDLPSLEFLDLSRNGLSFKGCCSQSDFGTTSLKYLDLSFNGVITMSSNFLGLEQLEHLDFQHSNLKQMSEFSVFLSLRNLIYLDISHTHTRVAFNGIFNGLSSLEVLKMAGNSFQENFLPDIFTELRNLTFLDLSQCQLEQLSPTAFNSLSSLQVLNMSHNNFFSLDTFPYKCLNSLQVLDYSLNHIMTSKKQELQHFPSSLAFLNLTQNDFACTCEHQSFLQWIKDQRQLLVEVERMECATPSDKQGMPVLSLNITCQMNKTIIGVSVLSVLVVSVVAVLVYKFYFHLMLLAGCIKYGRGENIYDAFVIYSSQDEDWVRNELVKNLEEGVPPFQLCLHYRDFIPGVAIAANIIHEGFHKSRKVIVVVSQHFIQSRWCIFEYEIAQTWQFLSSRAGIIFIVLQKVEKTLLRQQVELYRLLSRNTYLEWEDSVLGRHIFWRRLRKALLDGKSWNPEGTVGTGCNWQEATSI
Target sequence (Q99836 whole entry, looked up): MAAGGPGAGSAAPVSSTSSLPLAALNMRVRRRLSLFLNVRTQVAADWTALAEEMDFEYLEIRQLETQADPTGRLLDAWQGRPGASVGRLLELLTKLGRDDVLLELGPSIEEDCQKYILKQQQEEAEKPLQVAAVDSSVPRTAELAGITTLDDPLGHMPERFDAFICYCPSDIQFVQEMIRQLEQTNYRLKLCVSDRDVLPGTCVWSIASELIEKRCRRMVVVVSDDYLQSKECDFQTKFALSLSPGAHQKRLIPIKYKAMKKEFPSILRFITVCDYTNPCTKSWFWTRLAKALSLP
Lipid droplet: hepatic lipid droplet formation modulation; AML12 mouse hepatocytes, oleate lipid droplets, BODIPY imaging; inhibition, % at 6.5 µM; 240,000 tested, 0.4% active; AID 1656;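 active = lipid droplet intensity inhibited by at least 50%, with more than 500 cells counted; inconclusive = wells with under 300 cells, treated as cytotoxic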
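material = mouse AML12 hepatocyte cell line, fixed after treatment | also added = 100 µM oleic acid challenge | doses = compound at 6.5 µM only | schedule = overnight exposure | technique = Image-based BODIPY and DAPI two-channel analysis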
TLR9-MyD88 inh: blocks human TLR9 binding to MyD88. Q9NR96+Q99836. AID 504734. CHO BLA complementation TLR9-MyD88, CCF4 FRET ratio. inhibition, % at 4.98 µM. 340,000 tested, 0.21% active;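 active = inhibition above the mean over all tested compounds plus 3 SD, cut at about 21% in these data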;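 note: 0% = DMSO only wells and 100% = clavulanate BLA inhibitor control wells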
SR-BI DiI inh: inhibitors of mouse SR-BI mediated HDL lipid uptake; Q61009; ldlA[mSR-BI] CHO cells, DiI-HDL uptake fluorescence, 3 h; inhibition, % at 12.5 µM; 320,000 tested, 0.96% active;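 active = mean replicate inhibition of at least 70% and a set share of replicates each scoring 70 or more; inconclusive = meets just one of the two criteria; inactive = fails both criteria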;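 note: 0% = median of neutral control wells and 100% = median of positive control wells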
SR-BI DiI-HDL act: SR-BI HDL lipid transfer activation; CHO ldlA[mSR-BI] cells, DiI-HDL uptake fluorescence, 3 h; 100 = double the neutral-control signal; 320,000 tested, 0.096% active; activation, % at 12.5 µM;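 active = mean replicate activation of at least 60% and every replicate at or above 60%; inconclusive = mean or all-replicate condition met, but not both; inactive = mean below 60% and not all replicates reaching 60%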;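 note: 0% = median plate neutral-control signal and 100% = twice that signal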
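Test system: SR-BI-overexpressing, LDLR-lacking CHO cells; Also added: labelled HDL, 10 µg/mL; Measured by: bottom-read cell fluorescence after medium removal, ex 550/em 595 nm; Timing: 3 h uptake period with compound, 37 °C; Buffer or medium: F12, 0.5% BSA, 25 mM HEPES; Doses: single compound concentration, delivered by pin transfer.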
NOD2-RIPK2 inh: inhibitors of human NOD2-RIPK2 interaction | O43353 | CHO BLA complementation NOD2-RIPK2, CCF4 ratio | inhibition, % at 4.98 µM | 360,000 tested, 0.38% active | AID 624267; in the data active = inhibition above about 21%;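 note: 0% = vehicle only and 100% = reference blocker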
Numbers without * were called inactive; u = inconclusive; x = no result shown.

SMILES | TLR4-MyD88 BLA | Lipid droplet | TLR9-MyD88 inh | SR-BI DiI inh | SR-BI DiI-HDL act | NOD2-RIPK2 inh
Cc1cccc(/C=N/NC(=O)c2cccc([N+](=O)[O-])c2)n1 | 6.7 | 0.7 | x | 17.5 | -17.5 | -7.0
C/C(=N\NC(=O)c1cccc(N/N=C(\C)c2cc(O)ccc2O)c1)c1cc(O)ccc1O | 7.1 | 4.0 | 2.1 | 84.6* | -84.6 | 0.5
COc1ccc(N2CC(C(=O)NCCc3ccc(OC)c(OC)c3)CC2=O)cc1 (stereo unspecified) | -16.2 | x | -4.3 | 0.0 | 0.0 | 0.2
CCc1ccc(NC(=S)N2CCN(S(=O)(=O)c3ccccc3)CC2)cc1 | x | -10.0 | -11.5 | -15.6 | 15.6 | -1.8
CCOc1ccc(/C=N/NC(=O)Cc2csc(Nc3cccc(C(F)(F)F)c3)n2)cc1 | 9.0 | 29.5 | -0.4 | 76.8* | -76.8 | -1.1
COc1ccc(-c2c(-c3ccc(OC)nc3)c3ccccc3n2C)cc1 | x | x | -6.8 | 77.5* | -77.5 | 0.8
N#C/C(=C/c1ccc(N2CCCCCC2)o1)c1ccc(F)cc1 | 2.1 | x | 23.7* | 27.0 | -27.0 | 39.1*
CC(C)(C)OC(=O)N[C@@H](Cc1ccccc1)c1nnc(S(=O)(=O)Cc2cccc(F)c2)o1 | 11.3 | x | x | x | x | x
O=c1cc2oc3cc(O)c(O)cc3c(-c3ccccc3O)c-2cc1O | x | -14.1 | -8.2 | 27.4 | -27.4 | 7.6
Cc1ccc(-c2cc(C(F)F)n3ncc(C(=O)N4CCN(c5ccccn5)CC4)c3n2)cc1 | -1.1 | 4.5 | -7.1 | 77.9* | -77.1 | -4.3
COc1ccc(Cl)cc1NC(=O)CNCc1cccs1 | x | x | -11.0 | 37.4 | -37.4 | -6.0
COc1ccc(CN2CCn3ncc(C(=O)Nc4cc(C)cc(C)c4)c3C2=O)cc1 | 0.8 | x | -3.8 | 74.3* | -74.3 | -1.5
Oc1cccc(Nc2nc(-c3ccccc3)nc3ccccc23)c1 | x | 11.3 | 0.8 | 72.1* | -72.1 | 4.9
COc1ccc(Oc2nc(C)nc3c2oc2ccccc23)cc1 | 8.2 | x | -1.6 | -4.6 | 4.6 | 1.4
Cc1occc1C(=O)N/N=C/C1=C(N2CCOCC2)C(=C\c2ccc(Cl)cc2)/CC1 | -3.1 | -12.3 | 2.9 | x | x | 2.1
CCN(C(=O)c1cc(S(=O)(=O)N2CCCCC2)c[nH]1)c1ccc(OC)cc1 | x | 0.4 | -5.3 | -23.5 | 23.5 | -8.2
CCNc1c(NC(=O)c2ccc3c(c2)OCO3)c(=O)oc2ccccc12 | x | 13.1 | 4.3 | -35.7 | 35.7 | -13.4
O=C(COC(=O)COc1ccccc1)Nc1ccc(Br)cc1F | x | x | 0.8 | -63.5 | 63.5* | -2.1
COc1cc(C)ccc1S(=O)(=O)N1CCN(C23CC4CC(CC(C4)C2)C3)CC1 | 7.0 | 7.8 | 8.6 | 76.7* | -76.6 | 7.1
CC(C)NC(=S)N/N=C1\CCCCC1C1CCCCC1 (stereo unspecified) | 5.2 | -5.6 | -13.2 | 45.6 | -45.6 | -4.9
CC(=O)N1CCN(c2ccccc2NC(=O)c2ccco2)CC1 | x | -6.5 | 0.1 | 15.4 | -15.4 | -0.1
O=C1c2ccccc2-c2onc3c(Oc4ccccc4)cc(O)c1c23 | 8.5 | 55.9* | x | x | x | x
O=C(Nc1ccccc1N1CCN(C(=O)c2ccccc2)CC1)c1ccc(Cl)cc1 | -6.2 | -19.8 | -0.1 | 13.9 | -13.9 | 5.1
COc1ccc(S(=O)(=O)Nc2cccc(-c3ccc4nncn4n3)c2)c(OC)c1 | x | x | -2.0 | -9.1 | 9.1 | -11.2
CN(CCC#N)C(=O)COC(=O)c1cc(Cl)cc(Cl)c1N | 6.7 | 2.8 | 4.7 | 19.9 | -19.9 | -14.4
SMILES | TLR4-MyD88 BLA | Lipid droplet | TLR9-MyD88 inh | SR-BI DiI inh | SR-BI DiI-HDL act | NOD2-RIPK2 inh
C#CCOCCOCCOCCNc1nc(N2CCN(C(=O)C(Cc3cc4ccccc4[nH]3)n3cc(C(N)C(C)CC)nn3)CC2)nc(N2CCN(C(=O)C(Cc3cc4ccccc4[nH]3)n3cc(C(N)C(C)CC)nn3)CC2)n1 (stereo unspecified) | -3.9 | -11.1 | 0.8 | -67.2 | 67.2* | x
COc1ccc(NC(=O)c2sc3nc(N4CCCC4)c4c(c3c2N)CC(C)(C)OC4)cc1 | x | -3.3 | 10.5 | 72.6* | -72.6 | -1.4
Cc1onc(-c2ccccc2)c1C(=O)Nc1sc2c(c1C#N)CCC(C)C2 (stereo unspecified) | -9.3 | x | 6.8 | 71.6* | -71.6 | 3.3
CC(Sc1nc(-c2ccccc2)cc(C(F)(F)F)n1)C(=O)NCCN1CCOCC1 (stereo unspecified) | 1.1 | x | -4.8 | 73.4* | -73.4 | 4.2
O=C(N/N=C/c1ccc(OC(=O)c2ccc(Br)cc2)cc1)c1ccncc1 | x | -9.2 | -4.2 | x | x | -2.7
[O-][n+]1onc2c1CCc1c-2nc(-c2ccccc2)n1OCc1ccccc1 | 6.1 | x | 7.0 | 79.7* | -79.7 | -8.0
CC(N=C1CC(C)(C)CC(=O)/C1=C(/O)CCCN1C(=O)c2ccccc2C1=O)C(=O)O (stereo unspecified) | -15.1 | 13.9 | -9.8 | -9.2 | 9.2 | -2.9
CCCC(=O)N1CCN(c2ccc(NC(=O)c3ccc([N+](=O)[O-])o3)cc2Cl)CC1 | -2.7 | 1.2 | 2.9 | 59.4 | -59.4 | 26.6*
N#Cc1c(NC(=O)c2ccc(-c3ccccc3[N+](=O)[O-])o2)sc2c1CCCC2 | -5.5 | x | 4.3 | 60.4 | -60.4 | -11.0
Cc1noc(NS(=O)(=O)c2ccc(NC(=O)C(CC(C)C)N3C(=O)c4ccccc4C3=O)cc2)c1C (stereo unspecified) | x | 0.8 | 0.2 | -9.1 | 9.1 | 3.1
CC(=O)Nc1ccc(N(CC(=O)NC2CCCCC2)C(=O)Cn2nnc(-c3ccccc3)n2)cc1 | x | 12.8 | 0.1 | 0.4 | -0.4 | -14.6
CC(C)C(NC(=O)C12CC3CC(CC(C3)C1)C2)C(=O)N/N=C/C1=C(N2CCOCC2)C(=C\c2ccc([N+](=O)[O-])cc2)/CC1 (stereo unspecified) | 14.4 | -4.6 | 11.9 | 98.9* | -98.9 | 6.4
CC[C@@H](C(=O)n1nc(C)cc1C)[C@H](NS(=O)(=O)c1ccc(C)cc1)c1ccccc1 | -5.8 | 8.4 | -14.1 | 22.2 | -22.2 | -2.1
COc1ccc(-c2[nH]n(-c3ccc([N+](=O)[O-])cc3)c(=O)c2C=NCC2CCCO2)cc1 (stereo unspecified) | -2.2 | -1.6 | -7.6 | 82.0* | -82.0 | -8.4
CC1CCN(c2ccc3c(c2)S(=O)(=O)c2cccc(C(=O)NC[C@@H]4CCCO4)c2C3=O)CC1 | x | x | -1.4 | -0.2 | 0.2 | 14.4
Cc1cc(=O)n2ccccc2c1C#N | 10.6 | 9.4 | 7.1 | -24.7 | 24.7 | 3.4
CCOc1ccccc1C=NNC(=O)CCCCC(=O)NN=Cc1ccccc1OCC | x | x | -6.8 | 80.7* | -80.7 | 0.7
COc1ccc(C(=O)Nc2oc(-c3ccccc3)c(-c3ccccc3)c2C#N)cc1OC | 4.5 | -0.8 | 1.2 | 81.6* | -81.6 | -7.3
CCN(CC)CC(=O)Nc1ccc2c(c1)Nc1ccccc1CC2 | -2.2 | x | 3.3 | 81.6* | -81.6 | 12.3

Compound activity from PubChem.
